Measured values pooled from the literature.
Lines come from different studies, so protocols differ.
Organism: Staphylococcus aureus
Read-out: microbial growth

Cc1ccc2nc(-n3nc(C)c4c3-c3ccccc3C4=O)sc2c1 gave an inhibition zone of 11 mm (well diffusion; NCIM5021; 250 µg/mL).
COc1cc(C=Cc2cc(-c3ccc(N(C)C)cc3)nc(O)n2)ccc1O gave an inhibition zone of 6 mm (disc diffusion; ATCC29213; 250 µg/mL).
With O=C(O)c1cn(C2CC2)c2cc(N3CCNCC3)c(F)cc2c1=O the inhibition zone was 18 mm (SG511; 1000 µg/mL).
CCOC(=O)C1=C(C)N2NC(C)(c3ccccc3O)N(C(Cc3c[nH]c4ccccc34)C(=O)O)C2=NC1c1ccc(Cl)cc1 (stereo not drawn) gave an inhibition zone of 18 mm (ATCC25923; 10 µg/mL; 24 h).
The inhibition zone of CC(C)c1nn(-c2nc3ccc(Br)cc3s2)c2c1C(=O)c1ccccc1-2 is reported as 11 mm (well diffusion; NCIM5021; 250 µg/mL).
CC(C(=O)O)N1C2=NC(c3ccc(Cl)cc3)C3=C(OC(C)(C)OC3=O)N2NC1(C)c1ccccc1O (stereo not drawn) gave an inhibition zone of 10 mm (ATCC25923; 10 µg/mL; 24 h).
With CC1(C)S[C@@H]2[C@H](NC(=O)[C@H](N)c3ccc(O)cc3)C(=O)N2[C@H]1C(=O)O the inhibition zone was 9.37 mm (disc diffusion; ATCC29213; 250 µg/mL).
For CN[C@H](CC(C)C)C(=O)N[C@H]1C(=O)N[C@@H](CC(N)=O)C(=O)N[C@H]2C(=O)N[C@H]3C(=O)N[C@H](C(=O)N[C@H](C(=O)O)c4cc(O)cc(O)c4-c4cc3ccc4O)[C@H](O)c3ccc(c(Cl)c3)Oc3cc2cc(c3O[C@@H]2O[C@H](CO)[C@@H](O)[C@H](O)[C@H]2O[C@H]2C[C@](C)(N)[C@H](O)[C@H](C)O2)Oc2ccc(cc2Cl)[C@H]1O, the inhibition zone was 16 mm (disc diffusion; ATCC29213; 15.6 µg/disc; 24 h).
Cc1ccc2nc(-n3nc(C(C)C)c4c3-c3ccccc3C4=O)sc2c1 gave an inhibition zone of 13 mm (well diffusion; NCIM5021; 500 µg/mL).
With CC(=O)C1=C(C)N2NC(C)(c3ccccc3O)N(C(Cc3c[nH]c4ccccc34)C(=O)O)C2=NC1c1ccc(Cl)cc1 (stereo not drawn) the inhibition zone was 33 mm (ATCC25923; 15 µg/mL; 24 h).
With COc1cc(C=CC(=O)CC(c2ccc(N(C)C)cc2)n2ccnc2)ccc1O (stereo not drawn) the inhibition zone was 9 mm (disc diffusion; ATCC29213; 250 µg/mL).
CC(=O)C1=C(C)N2NC(c3ccccc3O)N(C(Cc3c[nH]c4ccccc34)C(=O)O)C2=NC1c1ccc(Cl)cc1 (stereo not drawn) has an inhibition zone of 32 mm (ATCC25923; 15 µg/mL; 24 h).
With COc1ccc2nc(-n3nc(C)c4c3-c3ccccc3C4=O)sc2c1 the inhibition zone was 11 mm (well diffusion; NCIM5021; 125 µg/mL).
With CCOC(=O)C1=C(C)N2NC(c3ccccc3O)N(C(Cc3c[nH]c4ccccc34)C(=O)O)C2=NC1c1ccc(Cl)cc1 (stereo not drawn) the inhibition zone was 19 mm (ATCC25923; 10 µg/mL; 24 h).
COc1ccc2nc(-n3nc(CC(C)C)c4c3-c3ccccc3C4=O)sc2c1 gave an inhibition zone of 13 mm (well diffusion; NCIM5021; 1000 µg/mL).
COc1cc(C=CC(=O)CC(c2ccc([N+](=O)[O-])cc2)n2ccnc2)ccc1O (stereo not drawn) gave an inhibition zone of 6 mm (disc diffusion; ATCC29213; 250 µg/mL).
The inhibition zone of N#Cc1c(-c2ccc(Cl)cc2)nc2n(c1=O)NC(c1ccccc1O)N2C(Cc1c[nH]c2ccccc12)C(=O)O (stereo not drawn) is reported as 18 mm (ATCC25923; 10 µg/mL; 24 h).
The inhibition zone of CC(C)c1nn(-c2nc3ccccc3s2)c2c1C(=O)c1ccccc1-2 is reported as 12 mm (well diffusion; NCIM5021; 1000 µg/mL).
